Results from different studies.
Each line is one published result; the experiments were not run side by side.
Cell line: Vero
Effect on: cell growth or viability

SMILES	technique	time	CC50
COC(=O)N[C@@H](C[S+]([O-])Cc1ccccc1)C(=O)N1CCC[C@H]1c1ncc(-c2ccc(-c3ccc(-c4cnc([C@@H]5CCCN5C(=O)[C@@H](NC(=O)OC)C(C)C)[nH]4)cc3)cc2)[nH]1 (stereo partly drawn)			4 µM
O=C(Nc1ccc(Cl)cc1)c1cc(Cl)ccc1O	MTT	72 h	20 µg/mL
Brc1ccc(NCc2ccc(Oc3ccccn3)cc2)cc1	MTT	72 h	> 300 µM
CC(C)(CO)C(=O)SCCOP(=O)(NCc1ccccc1)OC[C@H]1O[C@@H](n2cnc3c(=O)[nH]c(N)nc32)[C@](C)(O)[C@@H]1O (mixture of isomers)			> 100 µM
COc1ccc(NCc2ccc(Oc3ccccn3)cc2)cc1	MTT	72 h	> 300 µM
COC(=O)N[C@H](C(=O)N1C[C@H](N=[N+]=[N-])C[C@H]1c1ncc(-c2ccc(-c3ccc(-c4cnc([C@@H]5C[C@@H](N=[N+]=[N-])CN5C(=O)[C@@H](NC(=O)OC)C(C)C)[nH]4)cc3)cc2)[nH]1)C(C)C			> 100 µM
NC(=O)c1ncn([C@@H]2O[C@H](CO)[C@@H](O)[C@H]2O)n1	MTT	72 h	> 200 µM
CC1(C)OB(CC2c3ccccc3C(=O)N2C2CCCCC2)OC1(C)C (stereo not drawn)			175 µM
Clc1cccc(NCc2ccc(Oc3ccccn3)cc2)c1	MTT	72 h	> 300 µM
N#Cc1c(-c2ccc(Cl)cc2)nc2n(c1=O)NC(c1ccccc1O)N2C(Cc1c[nH]c2ccccc12)C(=O)O (stereo not drawn)	MTT	72 h	250 µg/mL
O=C(Nc1ccc(Br)cc1)c1cc(Cl)ccc1O	MTT	72 h	10 µg/mL
CC1(c2ccccc2O)Nn2c(nc(-c3ccc(Cl)cc3)c(C#N)c2=O)N1C(Cc1c[nH]c2ccccc12)C(=O)O (stereo not drawn)	MTT	72 h	500 µg/mL
Clc1ccc(NCc2ccc(Oc3ccccn3)cc2)cc1	MTT	72 h	> 300 µM
O=C(Nc1ccc(Br)c(C(F)(F)F)c1)c1ccccc1O	MTT	72 h	< 5 µg/mL
CCOC(=O)C1=C(C)N2NC(c3ccccc3O)N(C(Cc3c[nH]c4ccccc34)C(=O)O)C2=NC1c1ccc(Cl)cc1 (stereo not drawn)	MTT	72 h	250 µg/mL
O=C(Nc1ccc(F)c(Cl)c1)c1cc(Cl)ccc1O	MTT	72 h	< 5 µg/mL
COc1ccc(CN2C(=O)c3ccccc3C2CB2OC(C)(C)C(C)(C)O2)cc1 (stereo not drawn)			2.3 µM
O=C(Nc1ccc(Cl)c(C(F)(F)F)c1)c1cc(Cl)ccc1O	MTT	72 h	5 µg/mL
Fc1ccccc1NCc1ccc(Oc2ccccn2)cc1	MTT	72 h	> 300 µM
O=C(Nc1ccc(Cl)c(C(F)(F)F)c1)c1ccccc1O	MTT	72 h	< 10 µg/mL
Cc1ccccc1NCc1ccc(Oc2ccccn2)cc1	MTT	72 h	> 300 µM
